Data from ChEMBL document CHEMBL3351818, “Synthesis and biological evaluation of novel 3,4-diaryl-1,2,5-selenadiazol analogues of combretastatin A-4” (Eur J Med Chem, 2014).
Blank lines part the entries; values can stand above or below the compound they belong to. The source made the active and inactive calls. No cut-off for these calls is given here.

Key:
[1] = Antiproliferative activity against human SGC7901 cells after 72 hrs by MTT assay; format: functional, cell-based; conditions: SGC-7901, 72 h
Outline: (§1)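 Cells were seeded at 1–3 × 10⁴/well, depending on growth rate, and grown 24 h. Triplicate wells were then exposed to agents for 72 h at 37 °C in 5% CO₂. IC50 is the concentration giving 50% absorbance reduction versus vehicle, averaged from ≥3 independent experiments. SGC-7901 and HT-1080 were cultured in RPMI-1640 with 10% FBS.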

KB = assay: Antiproliferative activity against human KB cells after 72 hrs by MTT assay; format: functional, cell-based; outline: as §1
[2] = Antiproliferative activity against human HT1080 cells after 72 hrs by MTT assay; format: functional, cell-based; conditions: HT-1080, 72 h; outline: as §1
[3] = Cell cycle arrest in human HT1080 cells assessed as accumulation at sub-G1 phase at 150 nM after 24 hrs using propidium iodide staining by FACScan flow cytometry; format: functional, cell-based; conditions: HT-1080
Outline: (§2)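 HT-1080 cells (8 × 10⁴) exposed 24 h to test agent or 0.05% DMSO vehicle. Harvested by centrifugation, PBS-washed, fixed in ice-cold 70% ethanol, then RNase-treated 30 min at 37 °C. Propidium iodide 50 µg/mL applied 30 min at 4 °C in the dark before FACScan flow cytometry. Repeated at least three times.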

HT-1080 [4] = assay: Disruption of microtubule network in human HT1080 cells assessed as loss of the radial distribution of structured microtubules at 2 times IC50 after 12 hrs by immunofluorescence staining method; format: cell-based
Outline: (§3)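 HT-1080 cells seeded at 1 × 10⁴/well, grown 24 h, then given vehicle or agent for 12 h. Fixed in 4% formaldehyde/PBS 30 min at −20 °C, permeabilised with 0.1% Triton X-100 5 min, and blocked with 5% BSA. Anti-α-tubulin (1:100) applied overnight at 4 °C, then FITC anti-mouse secondary (1:1000) 3 h at 37 °C, with DAPI counterstain.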

[5] = Cell cycle arrest in human HT1080 cells assessed as accumulation at sub-G1 phase at 25 nM after 24 hrs using propidium iodide staining by FACScan flow cytometry; format: functional, cell-based; conditions: HT-1080; outline: as §2
[6] = Cell cycle arrest in human HT1080 cells assessed as accumulation at G0/G1 phase at 50 nM after 24 hrs using propidium iodide staining by FACScan flow cytometry (Rvb =52.17 %); format: functional, cell-based; conditions: HT-1080; outline: as §2
[7] = Cell cycle arrest in human HT1080 cells assessed as accumulation at G2/M phase at 100 nM after 24 hrs using propidium iodide staining by FACScan flow cytometry (reference value: 29.27 %); format: functional, cell-based; conditions: HT-1080; outline: as §2
[8] = Cell cycle arrest in human HT1080 cells assessed as accumulation at S phase at 75 nM after 24 hrs using propidium iodide staining by FACScan flow cytometry (reference value: 18.56 %); format: functional, cell-based; conditions: HT-1080; outline: as §2
[9] = Cell cycle arrest in human HT1080 cells assessed as accumulation at S phase at 25 nM after 24 hrs using propidium iodide staining by FACScan flow cytometry (reference value: 18.56 %); format: functional, cell-based; conditions: HT-1080; outline: as §2
[10] = Cell cycle arrest in human HT1080 cells assessed as accumulation at S phase at 50 nM after 24 hrs using propidium iodide staining by FACScan flow cytometry (reference value: 18.56 %); format: functional, cell-based; conditions: HT-1080; outline: as §2
[11] = Cell cycle arrest in human HT1080 cells assessed as accumulation at sub-G1 phase at 100 nM after 24 hrs using propidium iodide staining by FACScan flow cytometry; format: functional, cell-based; conditions: HT-1080; outline: as §2
[12] = Cell cycle arrest in human HT1080 cells assessed as accumulation at G2/M phase at 75 nM after 24 hrs using propidium iodide staining by FACScan flow cytometry (reference value: 29.27 %); format: functional, cell-based; conditions: HT-1080; outline: as §2
[13] = Cell cycle arrest in human HT1080 cells assessed as accumulation at sub-G1 phase at 75 nM after 24 hrs using propidium iodide staining by FACScan flow cytometry; format: functional, cell-based; conditions: HT-1080; outline: as §2
Tubulin (Homo sapiens) [14] = target: T1, Tubulin (Homo sapiens) (UniProt P68371+Q9H4B7+P0DPH7+P68366+Q13509+Q71U36+P04350+Q3ZCM7+P07437+P68363+Q9BQE3+Q6PEY2+Q13885+Q9BVA1+Q9BUF5); assay: Inhibition of tubulin (unknown origin) polymerization at 4 uM measured for 90 mins by fluorescence assay; format: protein-complex assay
Tubulin (Homo sapiens) [15] = target: T1, Tubulin (Homo sapiens); assay: Inhibition of tubulin (unknown origin) polymerization at 8 uM measured for 90 mins by fluorescence assay; format: protein-complex assay
HT-1080 [16] = assay: Disruption of microtubule network in human HT1080 cells assessed as cell detachment at 2 times IC50 after 12 hrs by immunofluorescence staining method; format: cell-based; outline: as §3
[17] = Cell cycle arrest in human HT1080 cells assessed as accumulation at sub-G1 phase at 50 nM after 24 hrs using propidium iodide staining by FACScan flow cytometry; format: functional, cell-based; conditions: HT-1080; outline: as §2
[18] = Cell cycle arrest in human HT1080 cells assessed as accumulation at G0/G1 phase at 150 nM after 24 hrs using propidium iodide staining by FACScan flow cytometry (Rvb =52.17 %); format: functional, cell-based; conditions: HT-1080; outline: as §2
HT-1080 [19] = assay: Disruption of microtubule network in human HT1080 cells assessed as cell rounding at 2 times IC50 after 12 hrs by immunofluorescence staining method; format: cell-based; outline: as §3
[20] = Cell cycle arrest in human HT1080 cells assessed as accumulation at S phase at 100 nM after 24 hrs using propidium iodide staining by FACScan flow cytometry (reference value: 18.56 %); format: functional, cell-based; conditions: HT-1080; outline: as §2
Tubulin (Homo sapiens) [21] = target: T1, Tubulin (Homo sapiens); assay: Inhibition of tubulin (unknown origin) polymerization at 2 uM measured for 90 mins by fluorescence assay; format: protein-complex assay
[22] = Cell cycle arrest in human HT1080 cells assessed as accumulation at G0/G1 phase at 75 nM after 24 hrs using propidium iodide staining by FACScan flow cytometry (Rvb =52.17 %); format: functional, cell-based; conditions: HT-1080; outline: as §2
Tubulin (Homo sapiens) [23] = target: T1, Tubulin (Homo sapiens); assay: Inhibition of tubulin (unknown origin) polymerization at 1 uM measured for 90 mins by fluorescence assay; format: protein-complex assay
[24] = Cell cycle arrest in human HT1080 cells assessed as accumulation at G0/G1 phase at 25 nM after 24 hrs using propidium iodide staining by FACScan flow cytometry (Rvb =52.17 %); format: functional, cell-based; conditions: HT-1080; outline: as §2
[25] = Cell cycle arrest in human HT1080 cells assessed as accumulation at G2/M phase at 50 nM after 24 hrs using propidium iodide staining by FACScan flow cytometry (reference value: 29.27 %); format: functional, cell-based; conditions: HT-1080; outline: as §2
[26] = Cell cycle arrest in human HT1080 cells assessed as accumulation at G0/G1 phase at 100 nM after 24 hrs using propidium iodide staining by FACScan flow cytometry (Rvb =52.17 %); format: functional, cell-based; conditions: HT-1080; outline: as §2
[27] = Cell cycle arrest in human HT1080 cells assessed as accumulation at G2/M phase at 25 nM after 24 hrs using propidium iodide staining by FACScan flow cytometry (reference value: 29.27 %); format: functional, cell-based; conditions: HT-1080; outline: as §2
[28] = Cell cycle arrest in human HT1080 cells assessed as accumulation at G2/M phase after 24 hrs using propidium iodide staining by FACScan flow cytometry; format: functional, cell-based; conditions: HT-1080; outline: as §2
Tubulin (Homo sapiens) [29] = target: T1, Tubulin (Homo sapiens); assay: Inhibition of tubulin (unknown origin) polymerization measured for 90 mins by fluorescence assay; format: protein-complex assay
[30] = Cell cycle arrest in human HT1080 cells assessed as accumulation at G2/M phase at 150 nM after 24 hrs using propidium iodide staining by FACScan flow cytometry (reference value: 29.27 %); format: functional, cell-based; conditions: HT-1080; outline: as §2
[31] = Cell cycle arrest in human HT1080 cells assessed as accumulation at S phase at 150 nM after 24 hrs using propidium iodide staining by FACScan flow cytometry (reference value: 18.56 %); format: functional, cell-based; conditions: HT-1080; outline: as §2

IC50 (KB): 1.52 µM
Structure (SMILES): CNc1cc(-c2n[se]nc2-c2cc(OC)c(OC)c(OC)c2)ccc1OC
IC50 [1]: > 30 µM
IC50 [2]: 0.98 µM

IC50 (KB): 0.011 µM
Structure (SMILES): COc1ccc(-c2n[se]nc2-c2cc(OC)c(OC)c(OC)c2)cc1N
IC50 [1]: 0.021 µM
IC50 [2]: 0.026 µM

IC50 (KB): 0.099 µM
Structure (SMILES): CCOc1ccc(-c2n[se]nc2-c2cc(OC)c(OC)c(OC)c2)cc1N
IC50 [1]: 0.14 µM
IC50 [2]: 10.1 µM

IC50 (KB): 3.06 µM
Structure (SMILES): COc1ccc(-c2n[se]nc2-c2cc(OC)c(OC)c(OC)c2)cc1Br
IC50 [1]: > 30 µM
IC50 [2]: 2.59 µM

IC50 (KB): 0.77 µM
Structure (SMILES): COc1cc(-c2n[se]nc2-c2ccc3ccccc3c2)cc(OC)c1OC
IC50 [1]: 2.35 µM
IC50 [2]: 1.11 µM

IC50 (KB): 10.7 µM
Structure (SMILES): COc1cc(-c2n[se]nc2-c2cccc(OCc3ccccc3)c2)cc(OC)c1OC
IC50 [1]: > 30 µM
IC50 [2]: > 30 µM

IC50 (KB): > 30 µM
Structure (SMILES): COc1ccc(-c2n[se]nc2-c2cc(OC)c(OC)c(OC)c2)cc1OCc1ccccc1
IC50 [1]: > 30 µM
IC50 [2]: > 30 µM

inhibition (Tubulin (Homo sapiens) [14]): 65%
inhibition (Tubulin (Homo sapiens) [15]): 97.6%
inhibition (Tubulin (Homo sapiens) [21]): 48.8%
inhibition (Tubulin (Homo sapiens) [23]): 20.4%
IC50 (KB): 0.0039 µM
inhibition (Tubulin (Homo sapiens) [29]): Dose-dependent effect
Structure (SMILES): COc1ccc(-c2n[se]nc2-c2cc(OC)c(OC)c(OC)c2)cc1O
Activity [3]: 10.9%
Activity (HT-1080 [4]): Active
Activity [5]: 15.7%
Activity [6]: 49.1%
Activity [7]: 72.4%
IC50 [1]: 0.019 µM
Activity [8]: 13.3%
Activity [9]: 3.1%
Activity [10]: 16%
Activity [11]: 18.1%
Activity [12]: 45.2%
Activity [13]: 4.39%
Activity (HT-1080 [16]): Active
Activity [17]: 2.47%
Activity [18]: 2.61%
Activity (HT-1080 [19]): Active
Activity [20]: 4.07%
Activity [22]: 37.2%
Activity [24]: 3.93%
Activity [25]: 32.4%
Activity [26]: 5.46%
Activity [27]: 71.9%
Activity [28]: Dose-dependent effect
Activity [30]: 80.7%
Activity [31]: 5.82%
IC50 [2]: 0.021 µM

IC50 (KB): 10.1 µM
Structure (SMILES): COc1ccc(-c2n[se]nc2-c2cc(OC)c(OC)c(OC)c2)cc1[N+](=O)[O-]
IC50 [1]: > 30 µM
IC50 [2]: 24.8 µM

Continued, compound first:

Structure (SMILES): COc1ccc(-c2n[se]nc2-c2ccc3c(c2)OCO3)cc1O
IC50 [1]: 3.68 µM
IC50 (KB): 2.38 µM
IC50 [2]: 0.73 µM

Structure (SMILES): CCOc1ccc(-c2n[se]nc2-c2cc(OC)c(OC)c(OC)c2)cc1
IC50 [1]: 0.23 µM
IC50 (KB): 0.42 µM
IC50 [2]: 0.16 µM

Structure (SMILES): COc1ccc(-c2n[se]nc2-c2ccc3c(c2)OCO3)cc1N
IC50 [1]: > 30 µM
IC50 (KB): 1.87 µM
IC50 [2]: 13.5 µM

Structure (SMILES): CCOc1ccc(-c2n[se]nc2-c2cc(OC)c(OC)c(OC)c2)cc1Br
IC50 [1]: 12.8 µM
IC50 (KB): 0.93 µM
IC50 [2]: 3.46 µM

Structure (SMILES): COc1ccc(-c2n[se]nc2-c2ccc3c(c2)OCO3)cc1
IC50 [1]: 8.28 µM
IC50 (KB): 5.21 µM
IC50 [2]: > 30 µM

Structure (SMILES): c1ccc2cc(-c3n[se]nc3-c3ccc4c(c3)OCO4)ccc2c1
IC50 [1]: 17.3 µM
IC50 (KB): 10.4 µM
IC50 [2]: 23.3 µM

Structure (SMILES): COc1ccc(/C=C\c2cc(OC)c(OC)c(OC)c2)cc1O [COMBRETASTATIN A4]
IC50 [1]: 0.028 µM
IC50 (KB): 0.013 µM
IC50 [2]: 0.0076 µM

Structure (SMILES): COc1cc(-c2n[se]nc2-c2ccc(Br)cc2)cc(OC)c1OC
IC50 [1]: 10.9 µM
IC50 (KB): 7.86 µM
IC50 [2]: 7.4 µM

Structure (SMILES): COc1ccc(-c2n[se]nc2-c2ccc3c(c2)OCO3)cc1[N+](=O)[O-]
IC50 [1]: > 30 µM
IC50 (KB): > 30 µM
IC50 [2]: > 30 µM

Structure (SMILES): COc1cc(-c2n[se]nc2-c2ccc(O)cc2)cc(OC)c1OC
IC50 [1]: > 30 µM
IC50 (KB): 15.8 µM
IC50 [2]: 15 µM

Structure (SMILES): COc1ccc(-c2n[se]nc2-c2cc(OC)c(OC)c(OC)c2)cc1
IC50 [1]: 0.063 µM
IC50 (KB): 0.031 µM
IC50 [2]: 0.084 µM

Structure (SMILES): COc1cc(-c2n[se]nc2-c2cccc(O)c2)cc(OC)c1OC
IC50 [1]: > 30 µM
IC50 (KB): > 30 µM
IC50 [2]: 5.98 µM

Structure (SMILES): COc1cc(-c2n[se]nc2-c2ccc(O)c(Br)c2)cc(OC)c1OC
IC50 [1]: > 30 µM
IC50 (KB): 4.8 µM
IC50 [2]: 16.4 µM
